These results are taken from the EternaBench riboswitch data.

The test system of series [1] is MS2 coat protein. In words: apparent Kd, MS2 coat protein; higher = weaker binding; RNA-MaP array; tryptophan 2.4 mM where present. The essentials:
(§1)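 Stalled E. coli RNA polymerase produced the designs on Illumina sequencing-chip clusters. SNAP-549-labelled MS2 coat protein was added from 0.7 or 1.5 nM, doubling to 3 µM, without and then with constant ligand, in 100 mM Tris-HCl pH 7.5, 80 mM KCl, 4 mM MgCl2, BSA, DTT, yeast tRNA and Tween-20. The apparent Kd is the median of filtered per-cluster fits of green signal normalised to red-channel RNA signal and control-cluster median Fmax.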

The subject of series [2] is MS2 coat protein. Kind of series: apparent Kd, MS2 coat protein; higher = weaker binding; RNA-MaP array; theophylline 2 mM where present. The method, boiled down:
as §1

[3] abbreviates: designed as: ON switch for tryptophan, no ligand.
Setting [4] is: ligand present: tryptophan, designed as: ON switch for tryptophan.
The mark [5] stands for this setting: designed as: OFF switch for tryptophan, no ligand.
The mark [6] stands for this setting: ligand present: tryptophan, designed as: OFF switch for tryptophan.
[7] abbreviates: designed as: OFF switch for theophylline, no ligand.
[8] abbreviates: ligand present: theophylline, designed as: OFF switch for theophylline.
Where [9] appears, read: designed as: ON switch for theophylline, no ligand.
The mark [10] stands for this setting: ligand present: theophylline, designed as: ON switch for theophylline.

“AGAGUCUAGUCGGCCGCCACUCAUGUCCAAAGGACAUGAGGAUCACCCAUGUACCAAUGGUACAUGAGGACCGGGACUGGACUCA”: the apparent Kd (usually a dissociation constant that holds for the conditions of the assay) was determined as 27.7 nM in series [1] (setting [3]) and 8.33 nM in series [1] (setting [4]). The like results for “AGAGUCUAGUCGGCCGCCACUCAUGUCCAAUGGACAUGAGGAUCACCCAUGUACCAAAGGUACAUGAGGACCGGGACUGGACUCA” were, in that order, 47.7 nM and 7.57 nM. For “AGCCACUCGAGUGAUCCUCACGAGUGGCUACGAGGACCGGUACGGCCGCCACUCGAAUUAACAUGAGGAUCACCCAUGUAAUCUC”, in that order: 102 nM and 45.9 nM.

As for “GGCAAAAGGUCGGCCGCCACUGUAGGAUGUGUUCUUUCACAUGAGGAUCACCCAUGUUGUUAUUAUAGGACCGGGAUUUUAGGAC”, the “apparent Kd” value worked out at 21.8 nM in series [1] (setting [5]) and 21.1 nM in series [1] (setting [6]).

On to “CCUAUGCAGUCGGCCGCCACUGAAAACAGCCUCAAAAUAAAUAUAACAUGAGGAUCACCCAUGUACAGGACCGGGACUGUAUAGG”, for which the “apparent Kd” value in series [1] (setting [5]) was 147 nM; in series [1] (setting [6]) it was 79.6 nM.

With “CUAUAAGUACCGGUCCUCAGAUCCUCAUGACGAGGACCGGUACGGCCGCCACUCGAAACAUGAGGAUCACCCAUGUAAUAAUAUU”, the results for the “apparent Kd” value in series [1] (setting [5]) and in series [1] (setting [6]) were 20.2 nM and 19.3 nM, respectively.

“GCAUCCUAGUCGGCCGCCACUGGUAUGAACACCUUCACCCGUGUGCACAUGAGGAUCACCCAUGUUAGGACCGGGACUAGGAUGC”: the “apparent Kd” value came to 9.03 nM in series [1] (setting [3]) and 9.3 nM in series [1] (setting [4]). Take “CCUAUGCAGUCGGCCGCCACUGAACAUGAGGAUCACCCAUGUAAUUAAAAUUAAGGUCCUAAAAUCAGGACCGGGACUGUAUAGG”: the “apparent Kd” value in series [1] (setting [5]) was found to be 38.5 nM; in series [1] (setting [6]), 237 nM.

Take “UAAUGCAGGUCGGCCGCCACUACACACAUGAGGAUCACCCAUGUAGUUACUGGGUGAAGUGGCAGUAGGACCGGGACCUGCAUAC”: the “apparent Kd” value in series [1] (setting [3]) was 372 nM; in series [1] (setting [4]), 470 nM. For “CGCGCGACAUGAGGAUCACCCAUGUUCCCUCGAGGACCGGUACGGCCGCCACUCGAGGACAUGAGCAUCAGCCAUGUACCGGUCA”, in that order: 51.6 nM and 131 nM. Consider “GAUGAACUAUAUGAUACCAGACAACAUGAGGAUCACCCAUGUGUAUGUCGUCCUCUGCCUGUCCCUUGGCAGCGUAUAGUUUAUC”, for which the “apparent Kd” value in series [2] (setting [7]) was determined as 32.4 nM; in series [2] (setting [8]), 193 nM. The like results for “UCUUGGUCCGCAAGGACCUUGAGUUGCGAUACCAGCACGGUAACGUGCCCUUGGCAGCGCACAUGAGGAUCACCCAUGUGGUGUU” were, in that order, 261 nM and 236 nM.

In the case of “CAUGGGUGGUAUCACCCAUCCAUAGGUGAUACCAGCAUCGAAAGAUGCCCUUGGCAGCACCAACAUGAGGAUCACCCAUGUAAUA”, the “apparent Kd” value in series [2] (setting [9]) is 264 nM; in series [2] (setting [10]) it was 202 nM. Regarding “UCAUAUUAGAUAGAUGUAAGGUAUCAUGAUACCAGUAGAUAAUUAUACCCUUGGCAGCAUAACAUGAGGAUCACCCAUGUACAUG”, the “apparent Kd” value stood at 21.3 nM in series [2] (setting [7]) and 20.9 nM in series [2] (setting [8]). In the case of “GGAAUAACGAUUGAUACCAGCAUGUUAACAUGAGGAUCACCCAUGUUAAGGAUAACAUAAUGCCCUUGGCAGCAACGGAAACCCG”, the “apparent Kd” value amounted to 21.3 nM in series [2] (setting [9]) and 12.9 nM in series [2] (setting [10]).

Regarding “AUUUACAUGGUCAUAUAUAUAUCGUCAGAUACCAGACUAGAUAUAGUCCCUUGGCAGCUGUUACAUGAGGAUCACCCAUGUUAUA”, the “apparent Kd” value in series [2] (setting [7]) amounted to 129 nM; in series [2] (setting [8]) it was 110 nM. Consider “AACAUACAUGAGGAUCACCCAUGUCACGAUACCAGAUACAUGAGGAUCCCUUGGCAGCGUCAUGAGGAUCACCCAUGUUGUACAU”, for which the “apparent Kd” value in series [2] (setting [7]) amounted to 16.5 nM; in series [2] (setting [8]), 58.3 nM. As to “AGCUCAUAGAGUGAUACCAGACUACAUGAGGAUCACCCAUGUUACUUUUAAAUAUCAUUUGUCCCUUGGCAGCACAUGAAGAGCA”, the “apparent Kd” value in series [2] (setting [7]) stood at 13.6 nM; in series [2] (setting [8]) it was 12.7 nM. For “UGACAUUGCUCAGAUACCAGACAUGAGGAUCACCCAUGUGCCAAAUAAACGUACAUAAAUGUCCCUUGGCAGCUGAGCAAUGUCU”, in that order: 57.5 nM and 890 nM. For the sequence “AGUACUCGAACGGAUACCAGCCGGACAUGAGGAUCACCCAUGUCCUACCAAUGUUCGGUUGGCCCUUGGCAGCCGUUCGUGUACA”, the “apparent Kd” value in series [2] (setting [9]) amounted to 588 nM; in series [2] (setting [10]), 35.2 nM. As for “ACAUCCAGGUUAAUCGUGGGCAUACUCGAUACCAGUAUUUUAAUCUACCCUUGGCAGCGACAUGAGGAUCACCCAUGUGCGAUGA”, the entries for the “apparent Kd” value in series [2] (setting [7]) and in series [2] (setting [8]) were 12.4 nM and 19.3 nM, respectively. For “AUUAUCAUGGUCAUUUAUAUUUCGUCAGAUACCAGACUAGAUAUAGUCCCUUGGCAGCUGUUACAUGAGGAUCACCCAUGUUAUU”, in that order: 124 nM and 46.6 nM. On to “UAUACAUGAGGAUCACCCAUGUGCCAUGAUACCAGACAUGAAAAUGUCCCUUGGCAGCAUGGGAAAUGUAUAGCGGGAAACCCGA”, for which the “apparent Kd” value amounted to 72.6 nM in series [2] (setting [9]) and 704 nM in series [2] (setting [10]). As for “GAGGGUGAAUCUCUGGUCCGUUUGACGGAUACCAGCGAGAGGUAUCGCCCUUGGCAGCCGACGACAUGAGGAUCACCCAUGUUAA”, the “apparent Kd” value came out at 17.9 nM in series [2] (setting [7]) and 109 nM in series [2] (setting [8]). For “ACAUGAGCAUCAGCCUUGUAGGAACUAGAUACCAGCCCAACAUGAGGCCCUUGGCAGCUGACAACAUGAGGAUCACCCAUGUCAC”, in that order: 36.2 nM and 34.1 nM. The like results for “AAACUGGGUGUAAAAUAAAUAAUCACUGAUACCAGACUAUUUUAUGUCCCUUGGCAGCAGAAACAUGAGGAUCACCCAUGUAAUA” were, in that order, 20.3 nM and 22.5 nM. For “UUUGAUAGGACAGAUACCAGCGUGUUGUUGAACAUGAGGAUCACCCAUGUAGUGAUCGAGCGCCCUUGGCAGCUGGUUUGUUAGG”, the “apparent Kd” value in series [2] (setting [9]) worked out at 382 nM; in series [2] (setting [10]) it was 306 nM. “CAACAAGUAACUGAUACCAGUGUACUGACAUGAGGAUCACCCAUGUUGGGUUUUGUUGUACACCCUUGGCAGCAGAAUCUUGUUG”: the “apparent Kd” value stood at 60.7 nM in series [2] (setting [7]) and 82.5 nM in series [2] (setting [8]). As for “AGUGUAUCCAUCGAUACCAGCCACCACCGAUAGACCACAUGAGGAUCACCCAUGUUGGGUGGCCCUUGGCAGCGGUGGCUGUGUA”, the “apparent Kd” value in series [2] (setting [9]) was 287 nM; in series [2] (setting [10]), 1190 nM. With “UACAUGAGGAUCACCCAUGUAUGAAUGGAUACCAGAUAAAAUAAGGUCCCUUGGCAGCUAGUGAAUCGAGGGUGGGUAUCAUGAU”, the entries for the “apparent Kd” value in series [2] (setting [7]) and in series [2] (setting [8]) were 11.2 nM and 10.3 nM, respectively. The like results for “AUAAGUAAUGUUUCGUGUAUUAUUACAGAUACCAGACUAUACGUUGUCCCUUGGCAGCUGGAUUACAUGAGGAUCACCCAUGUUG” were, in that order, 15.8 nM and 27.5 nM. For “AGCAUUGUAACAGAUACCAGACUUUUAAUGCCUCUAAUUACAUGAGGAUCACCCAUGUUUGUCCCUUGGCAGCUGUUAUGAUGCA”, in that order: 119 nM and 226 nM. For “ACAUGAGGAUCACCCAUGUCUGCCACUGAUACCAGCGGAAGCCAACGCCCUUGGCAGCAGAACAUGAGGAUCACCCAUGUAGGCA”, the “apparent Kd” value was 308 nM in series [2] (setting [9]) and 169 nM in series [2] (setting [10]). For “GAGCUGAUGUAGAGAUUAUAUAAAAGAGAUACCAGUACAGAAAUGUACCCUUGGCAGCUCAACUUUACAUGAGGAUCACCCAUGU”, the “apparent Kd” value came to 14.8 nM in series [2] (setting [7]) and 17.5 nM in series [2] (setting [8]). With “GCACUACAUGAGGAUCACCCAUGUGCAGAUACCAGAGGUGUAUGCCUCCCUUGGCAGCUGAGUAGGUCUGGAGGGCUAUUGGUUU”, the “apparent Kd” value in series [2] (setting [9]) came out at 17.6 nM; in series [2] (setting [10]), 23.5 nM. With “UACAUGAGGAUCACCCAUGUAUAGAGGGAUACCAGUGUCAGUGAGCACCCUUGGCAGCCCGCGAACAAUGGGUGCGCUAUAUAGU”, the “apparent Kd” value in series [2] (setting [7]) is 26.3 nM; in series [2] (setting [8]) it was 62.2 nM. The like results for “UCCUCCUCCGCAAGGAGGAGGAGUUGCGAUACCAGCACGGCAACGUGCCCUUGGCAGCGCACAUGAGGAUCACCCAUGUCAUGUU” were, in that order, 19.4 nM and 24.3 nM. Regarding “UAUAACAUGAGGAUCACCCAUGUAAGUGAUACCAGAUAAAUAAUAGUCCCUUGGCAGCAUAUUGGGAAAAUGUAUAAUAUAUAUU”, the “apparent Kd” value in series [2] (setting [9]) was 57.8 nM; in series [2] (setting [10]), 57.4 nM.

As for “ACAUCCAGAUUAAUCGUGGGCAUACUCGAUACCAGUAUUUUAACCUACCCUUGGCAGCGACAUGAGGAUCACCCAUGUGAGAUGA”, the “apparent Kd” value turned out to be 22.8 nM in series [2] (setting [7]) and 30 nM in series [2] (setting [8]). Turning to “ACAUGAGGAUCACCCAUGUAAUGGCACGAUACCAGCUGAUCCCGUGGCCCUUGGCAGCGUCCGGUGUGGUCCGCCGGGUUGGACG”, the “apparent Kd” value was determined as 23.1 nM in series [2] (setting [9]) and 35 nM in series [2] (setting [10]). For “UUUACAUGAGGAUCACCCAUGUGCCAUGAUACCAGACAUGAAAAUGUCCCUUGGCAGCAUGAGUGAUUCAUCCGAAAGGAUGUUU”, in that order: 121 nM and 673 nM.

With “AAUAACAUGAGGAUCACCCAUGUAAAAGAUACCAGGGUGAUGAUCCUCCCUUGGCAGCUUACAGCUGAUCAAUAAGAUCGGCUGA”, in series [2] (setting [10]), the “apparent Kd” value came to 257 nM. Regarding “UUUACAUGAGGAUCACCCAUGUGCCAUGAUACCAGACAUGAAAAUGUCCCUUGGCAGCAUGAAGGUACCUCAUCGGGAAACCGAA”, the entries for the “apparent Kd” value in series [2] (setting [9]) and in series [2] (setting [10]) were 134 nM and 247 nM, respectively. For “GCACCAGGUACGGAUACCAGCUAUAGGCCCAAUGGGCGACAUGAGGAUCACCCAUGUAAUGGCCCUUGGCAGCUGUACCUGGUGC”, in that order: 88.3 nM and 13.7 nM. In the case of “GGUAGCAGGACUGAUACCAGUCCAGCGAAUCAUACGACGCAACAUGAGGAUCACCCAUGUGACCCUUGGCAGCAGACUGCUACCG”, the “apparent Kd” value in series [2] (setting [9]) is 24.7 nM; in series [2] (setting [10]), 14.5 nM.
